From ChEMBL document CHEMBL4368942, “Dual inhibitors of RAF-MEK-ERK and PI3K-PDK1-AKT pathways: Design, synthesis and preliminary anticancer activity studies of 3-substituted-5-(phenylamino) indolone derivatives” (Bioorg Med Chem, 2019)
Activity calls are given as the source filed them. No cut-off for these calls is given here.

What was measured:
[1] = tested on: A549; experiment: Antiproliferative activity against human A549 cells after 48 hrs by MTT assay; type: functional, cell-based; conditions: A549, 48 h
Procedure, shortened: (§1)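 Cells grown in DMEM with 10% FBS and penicillin/streptomycin at 37°C, 5% CO2. 2 × 10^5 cells seeded per well in 200 µL medium. Compounds added 30 min after seeding, then 48 h incubation at 37°C. MTT (5 mg/ml stock) added for the last 4 h. Formazan dissolved in DMSO.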

[2] = tested on: NCI-H460; experiment: Antiproliferative activity against human NCI-H460 cells after 48 hrs by MTT assay; type: functional, cell-based; conditions: NCI-H460, 48 h; procedure, shortened: as §1
[3] = tested on: A549; experiment: Inhibition of PI3K/PDK1/AKT in human A549 cells assessed as reduction in AKT phosphorylation at 1 uM after 8 hrs by Western blot analysis; type: cell-based
Procedure, shortened: (§2)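 Western blot with primary antibody in BSA overnight at 4°C. Washes in TBS/0.05% Tween-20, then secondary antibody for 1 h at room temperature. Chemiluminescent detection. p-ERK or p-AKT band density normalized to β-actin loading control versus control. Average of three independent experiments.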

[4] = tested on: A549; experiment: Inhibition of RAF/MEK/ERK in human A549 cells assessed as reduction in ERK phosphorylation at 1 uM after 8 hrs by Western blot analysis relative to control; type: cell-based; procedure, shortened: as §2
[5] = tested on: A549; experiment: Induction of apoptosis in human A549 cells assessed as necrotic cells at 2.5 uM after 12 hrs by Annexin V-FITC/propidium iodide staining-based flow cytometric analysis (reference value: 1.42%); type: functional
Procedure, shortened: (§3)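 After 12 h treatment with DMSO as control, A549 cells were harvested by trypsin, washed twice in PBS and resuspended at 1 × 10^6 cells/mL in binding buffer. Annexin V-FITC and PI staining for 30 min at room temperature in the dark. Flow cytometry with 488 nm excitation, FITC read at 530 nm and PI at 670 nm. Quadrant percentages are means of three independent experiments.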

[6] = tested on: A549; experiment: Inhibition of RAF/MEK/ERK in human A549 cells assessed as reduction in ERK phosphorylation after 8 hrs by Western blot analysis; type: cell-based; procedure, shortened: as §2
[7] = tested on: A549; experiment: Induction of apoptosis in human A549 cells assessed as early apoptotic cells at 2.5 uM after 12 hrs by Annexin V-FITC/propidium iodide staining-based flow cytometric analysis (reference value: 7.19%); type: functional; procedure, shortened: as §3
[8] = tested on: A549; experiment: Induction of apoptosis in human A549 cells assessed as viable cells at 2.5 uM after 12 hrs by Annexin V-FITC/propidium iodide staining-based flow cytometric analysis (reference value: 90.6%); type: functional; conditions: A549, 12 h, read-out: Activity; procedure, shortened: as §3
[9] = tested on: A549; experiment: Induction of apoptosis in human A549 cells assessed as late apoptotic cells at 2.5 uM after 12 hrs by Annexin V-FITC/propidium iodide staining-based flow cytometric analysis (reference value: 0.76%); type: functional; procedure, shortened: as §3
[10] = tested on: A549; experiment: Inhibition of PI3K/PDK1/AKT in human A549 cells assessed as reduction in AKT phosphorylation at 2.5 uM after 8 hrs by Western blot analysis; type: cell-based; procedure, shortened: as §2
[11] = tested on: A549; experiment: Induction of apoptosis in human A549 cells assessed as necrotic cells at 5 uM after 12 hrs by Annexin V-FITC/propidium iodide staining-based flow cytometric analysis (reference value: 1.42%); type: functional; procedure, shortened: as §3
[12] = tested on: A549; experiment: Induction of apoptosis in human A549 cells assessed as viable cells at 5 uM after 12 hrs by Annexin V-FITC/propidium iodide staining-based flow cytometric analysis (reference value: 90.6%); type: functional; conditions: A549, 12 h, read-out: Activity; procedure, shortened: as §3
[13] = tested on: A549; experiment: Induction of apoptosis in human A549 cells assessed as early apoptotic cells at 5 uM after 12 hrs by Annexin V-FITC/propidium iodide staining-based flow cytometric analysis (reference value: 7.19%); type: functional; procedure, shortened: as §3
[14] = tested on: A549; experiment: Inhibition of PI3K/PDK1/AKT in human A549 cells assessed as reduction in AKT phosphorylation after 8 hrs by Western blot analysis; type: cell-based; procedure, shortened: as §2
[15] = tested on: A549; experiment: Inhibition of RAF/MEK/ERK in human A549 cells assessed as reduction in ERK phosphorylation at 2.5 uM after 8 hrs by Western blot analysis; type: cell-based; procedure, shortened: as §2
[16] = tested on: A549; experiment: Induction of apoptosis in human A549 cells assessed as late apoptotic cells at 5 uM after 12 hrs by Annexin V-FITC/propidium iodide staining-based flow cytometric analysis (reference value: 0.76%); type: functional; procedure, shortened: as §3
[17] = tested on: A549; experiment: Inhibition of PI3K/PDK1/AKT in human A549 cells assessed as remaining AKT phosphorylation level at 1 uM after 8 hrs by Western blot analysis

CCCCCC1(O)C(=O)Nc2ccc(Nc3ccc(F)cc3)cc21 (configuration not stated)
IC50 [1]: 5.9 µM | IC50 [2]: > 100 µM

COc1ccc(Nc2ccc3c(c2)C(O)(Cc2ccccc2)C(=O)N3)cc1 (configuration not stated)
IC50 [1]: > 30 µM | IC50 [2]: > 100 µM

CC(C)CCC1(O)C(=O)Nc2ccc(Nc3ccc(C(F)(F)F)cc3)cc21 (configuration not stated)
IC50 [1]: 4.2 µM | IC50 [2]: 17.2 µM

CC(C)CCC1(O)C(=O)Nc2ccc(Nc3ccc(F)cc3)cc21 (configuration not stated)
IC50 [1]: 5.7 µM | IC50 [2]: 16.8 µM

CCCCCCC1(O)C(=O)Nc2ccc(Nc3ccc(C)cc3)cc21 (configuration not stated)
IC50 [1]: 12.1 µM | IC50 [2]: > 100 µM

CCCCCC1(O)C(=O)Nc2ccc(Nc3ccc(OC)cc3)cc21 (configuration not stated)
IC50 [1]: 8 µM | IC50 [2]: 16.2 µM

O=C1Nc2ccc(Nc3ccc(Cl)cc3)cc2/C1=C\C1CCCCC1
IC50 [1]: 2.4 µM | IC50 [2]: 13.2 µM

CCCCC1(O)C(=O)Nc2ccc(Nc3ccc(F)cc3)cc21 (configuration not stated)
IC50 [1]: 6.5 µM | IC50 [2]: 32.5 µM

CCCCCCC1(O)C(=O)Nc2ccc(Nc3ccc(Cl)cc3)cc21 (configuration not stated)
IC50 [1]: 5.4 µM | IC50 [2]: 30.3 µM

Cc1ccc(Nc2ccc3c(c2)C(CCC(C)C)C(=O)N3)cc1 (configuration not stated)
IC50 [1]: 6.6 µM | IC50 [2]: 55.3 µM

Cc1ccc(Nc2ccc3c(c2)C(Cc2ccc4c(c2)OCO4)C(=O)N3)cc1 (configuration not stated)
IC50 [1]: 18.9 µM | IC50 [2]: 63.6 µM

CCCCCCC1(O)C(=O)Nc2ccc(Nc3ccc(C(F)(F)F)cc3)cc21 (configuration not stated)
IC50 [1]: 2.8 µM | IC50 [2]: 18.8 µM

O=C1Nc2ccc(Nc3ccc(Cl)cc3)cc2/C1=C\c1ccccc1
IC50 [1]: 15 µM | IC50 [2]: 13.5 µM

CCCCCC1(O)C(=O)Nc2ccc(Nc3ccc(C)cc3)cc21 (configuration not stated)
IC50 [1]: 8.1 µM | IC50 [2]: > 100 µM

O=C1Nc2ccc(Nc3ccc(Cl)cc3)cc2/C1=C\c1ccc2c(c1)OCO2
IC50 [1]: 3.1 µM | IC50 [2]: 24.6 µM

O=C1Nc2ccc(Nc3ccc(F)cc3)cc2/C1=C\c1ccc2c(c1)OCO2
IC50 [1]: 26.3 µM | IC50 [2]: > 100 µM

CCCCC1(O)C(=O)Nc2ccc(Nc3ccc(C(F)(F)F)cc3)cc21 (configuration not stated)
IC50 [1]: 2.3 µM | IC50 [2]: 12 µM

O=C1Nc2ccc(Nc3ccc(Cl)cc3)cc2C1Cc1ccc2c(c1)OCO2 (configuration not stated)
IC50 [1]: 6 µM | IC50 [2]: 36.7 µM

Cn1cnc2c(F)c(Nc3ccc(Br)cc3Cl)c(C(=O)NOCCO)cc21 [SELUMETINIB]
inhibition [3]: inactive | IC50 [1]: 5.2 µM | inhibition [4]: 65%

O=C1Nc2ccc(Nc3ccc(F)cc3)cc2C1Cc1ccc2c(c1)OCO2 (configuration not stated)
IC50 [1]: > 30 µM | IC50 [2]: > 100 µM

CC(C)CCC1C(=O)Nc2ccc(Nc3ccc(Cl)cc3)cc21 (configuration not stated)
IC50 [1]: 2 µM | IC50 [2]: 48.7 µM

O=C1Nc2ccc(Nc3ccc(Cl)cc3)cc2C1(O)Cc1ccc2c(c1)OCO2 (configuration not stated)
IC50 [1]: 3 µM | IC50 [2]: 26.6 µM

O=C1Nc2ccc(Nc3ccc(C(F)(F)F)cc3)cc2C1(O)Cc1ccc2c(c1)OCO2 (configuration not stated)
Activity [5]: 2.25% | inhibition [6]: Dose-dependent effect | Activity [7]: 11.6% | viability at 2.5 µM [8]: 82.7% | Activity [9]: 3.39% | inhibition [10]: Active | Activity [11]: 1.7% | IC50 [1]: 1.8 µM | viability at 5 µM [12]: 65.3% | IC50 [2]: 18.2 µM | Activity [13]: 25.5% | inhibition [14]: Dose-dependent effect | inhibition [15]: Active | Activity [16]: 7.57%

CCCCC1(O)C(=O)Nc2ccc(Nc3ccc(C)cc3)cc21 (configuration not stated)
IC50 [1]: 7.5 µM | IC50 [2]: 31.8 µM

CC(C)C/C=C1/C(=O)Nc2ccc(Nc3ccc(Cl)cc3)cc21
IC50 [1]: 7.4 µM | IC50 [2]: 50.9 µM

O=C1Nc2ccc(Nc3ccc(Cl)cc3)cc2C1CC1CCCCC1 (configuration not stated)
IC50 [1]: 16.6 µM | IC50 [2]: > 100 µM

Cc1ccc(Nc2ccc3c(c2)/C(=C\c2ccc4c(c2)OCO4)C(=O)N3)cc1
IC50 [1]: 16.7 µM | IC50 [2]: > 100 µM

NC1(c2ccc(-c3nc4ccn5c(=O)[nH]nc5c4cc3-c3ccccc3)cc2)CCC1 [MK-2206]
remaining p-AKT level [17]: 33% | IC50 [1]: 8.1 µM | inhibition [4]: Active

CC(C)CCC1(O)C(=O)Nc2ccc(Nc3ccc(Cl)cc3)cc21 (configuration not stated)
IC50 [1]: 2.7 µM | IC50 [2]: 25 µM

CCC/C=C1/C(=O)Nc2ccc(Nc3ccc(C)cc3)cc21
IC50 [1]: 3.6 µM | IC50 [2]: 19 µM

O=C1Nc2ccc(Nc3ccc(C(F)(F)F)cc3)cc2C1(O)Cc1ccccc1 (configuration not stated)
IC50 [1]: 2 µM | IC50 [2]: 9.1 µM

CCCCCC1(O)C(=O)Nc2ccc(Nc3ccc(Cl)cc3)cc21 (configuration not stated)
Activity [5]: 2.31% | Activity [7]: 11.9% | viability at 2.5 µM [8]: 83.2% | Activity [9]: 2.57% | Activity [11]: 1.82% | IC50 [1]: 1.9 µM | viability at 5 µM [12]: 72.3% | IC50 [2]: 40.8 µM | Activity [13]: 20.3% | Activity [16]: 5.65%

CCCCCCC1(O)C(=O)Nc2ccc(Nc3ccc(OC)cc3)cc21 (configuration not stated)
IC50 [1]: 18.6 µM | IC50 [2]: > 100 µM

Cc1ccc(Nc2ccc3c(c2)C(O)(Cc2ccccc2)C(=O)N3)cc1 (configuration not stated)
IC50 [1]: 4.1 µM | IC50 [2]: 31.6 µM

Cc1ccc(Nc2ccc3c(c2)/C(=C\C2CCCCC2)C(=O)N3)cc1
IC50 [1]: 28.2 µM | IC50 [2]: 45.5 µM

CCCCCC1(O)C(=O)Nc2ccc(Nc3ccc(C(F)(F)F)cc3)cc21 (configuration not stated)
IC50 [1]: 2.2 µM | IC50 [2]: 16.3 µM

Cc1ccc(Nc2ccc3c(c2)C(CC2CCCCC2)C(=O)N3)cc1 (configuration not stated)
IC50 [1]: > 30 µM | IC50 [2]: > 100 µM

O=C1Nc2ccc(Nc3ccc(F)cc3)cc2C1(O)Cc1ccccc1 (configuration not stated)
IC50 [1]: 3 µM | IC50 [2]: 18.1 µM

CCCCC1(O)C(=O)Nc2ccc(Nc3ccc(Cl)cc3)cc21 (configuration not stated)
IC50 [1]: 2.8 µM | IC50 [2]: 24.4 µM

O=C1Nc2ccc(Nc3ccccc3Cl)cc2C1(O)Cc1ccccc1 (configuration not stated)
IC50 [1]: 2.3 µM | IC50 [2]: 14.6 µM

CCCCCCC1(O)C(=O)Nc2ccc(Nc3ccc(F)cc3)cc21 (configuration not stated)
IC50 [1]: 12 µM | IC50 [2]: 50.7 µM

O=C1Nc2ccc(Nc3ccc(F)cc3)cc2C1(O)Cc1ccc2c(c1)OCO2 (configuration not stated)
IC50 [1]: 24.9 µM | IC50 [2]: 80.4 µM

O=C1Nc2ccc(Nc3ccc(Cl)cc3)cc2C1(O)Cc1ccccc1 (configuration not stated)
IC50 [1]: 3.1 µM | IC50 [2]: 20.2 µM

Cc1ccc(Nc2ccc3c(c2)C(O)(CCC(C)C)C(=O)N3)cc1 (configuration not stated)
IC50 [1]: 12.5 µM | IC50 [2]: 22.7 µM

Cc1ccc(Nc2ccc3c(c2)C(O)(Cc2ccc4c(c2)OCO4)C(=O)N3)cc1 (configuration not stated)
IC50 [1]: 11.9 µM | IC50 [2]: 14.7 µM
